From PMC5473467 (Nature, 2017)

How the values were obtained:
in vitro = assay type: cell-based; conditions: human, HepG2 CC50, 96 hours
C. hominis = C. hominis cytopathic effect; assay type: cell-based, Cryptosporidium hominis; conditions: for EC50: Cryptosporidium hominis, HCT-8, read-out: Ch CPE EC50
Procedure, shortened: (§1)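 HCT-8 cells were kept in RPMI-1640 with 10% heat-inactivated horse serum. Oocysts were primed in 10 mM HCl in HBSS for 10 min at 37 °C, washed, then excysted in L-15/UltraCULTURE medium with 2 mM taurocholate, 10% horse serum and 200 μM ascorbate. Compound dilutions were made in taurocholate-free medium. EC50 came from ten-point threefold dose–response series.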

Pf 3D7 = test: P. falciparum 3D7 growth inhibition; assay type: cell-based; conditions: Plasmodium falciparum, 3D7, read-out: Pf 3D7 IC50
C. parvum [1] = test: C. parvum cytopathic effect; assay type: cell-based, Cryptosporidium parvum; conditions: for EC50: Cryptosporidium parvum, HCT-8, read-out: Cp CPE EC50
Procedure, shortened: as §1

CpPI(4)K (cgd8_4500) = molecular target: T1, CpPI(4)K (cgd8_4500) (Cryptosporidium parvum, UniProt Q5CVD3); test: CpPI; assay type: biochemical, C. parvum; conditions: for IC50: Cp PI(4)K IC50, 3 μM ATP
T1 sequence (Q5CVD3 1-1114): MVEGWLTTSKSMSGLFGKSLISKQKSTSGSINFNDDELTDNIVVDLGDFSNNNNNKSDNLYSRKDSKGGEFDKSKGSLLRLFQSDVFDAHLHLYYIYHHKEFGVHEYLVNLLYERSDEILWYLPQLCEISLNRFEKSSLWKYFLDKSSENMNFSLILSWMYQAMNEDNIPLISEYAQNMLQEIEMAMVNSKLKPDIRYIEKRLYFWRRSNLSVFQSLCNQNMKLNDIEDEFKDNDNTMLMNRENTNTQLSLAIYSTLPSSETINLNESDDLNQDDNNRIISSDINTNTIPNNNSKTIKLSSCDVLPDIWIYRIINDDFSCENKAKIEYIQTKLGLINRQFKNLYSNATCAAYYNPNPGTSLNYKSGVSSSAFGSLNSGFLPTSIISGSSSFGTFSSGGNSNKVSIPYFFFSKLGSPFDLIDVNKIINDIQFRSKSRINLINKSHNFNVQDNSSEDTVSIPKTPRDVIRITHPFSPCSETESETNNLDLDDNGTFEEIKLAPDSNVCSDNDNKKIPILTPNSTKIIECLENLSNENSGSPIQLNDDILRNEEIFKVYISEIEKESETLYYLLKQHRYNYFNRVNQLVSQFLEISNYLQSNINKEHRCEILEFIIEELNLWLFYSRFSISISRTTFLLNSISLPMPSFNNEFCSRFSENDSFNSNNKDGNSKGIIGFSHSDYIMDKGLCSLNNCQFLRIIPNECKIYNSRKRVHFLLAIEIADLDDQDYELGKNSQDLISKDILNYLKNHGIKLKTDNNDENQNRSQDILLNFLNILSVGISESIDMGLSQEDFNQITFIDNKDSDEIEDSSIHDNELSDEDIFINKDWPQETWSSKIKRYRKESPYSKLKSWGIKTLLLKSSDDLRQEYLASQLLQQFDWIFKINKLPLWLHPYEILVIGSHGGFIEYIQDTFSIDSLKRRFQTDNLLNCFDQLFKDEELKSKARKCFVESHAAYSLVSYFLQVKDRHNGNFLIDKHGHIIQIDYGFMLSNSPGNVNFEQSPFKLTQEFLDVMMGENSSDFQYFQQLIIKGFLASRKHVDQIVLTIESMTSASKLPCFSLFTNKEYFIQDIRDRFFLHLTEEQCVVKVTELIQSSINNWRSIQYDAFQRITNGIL

C. parvum [2] = test: C. parvum High Content Imaging; assay type: cell-based; conditions: Cryptosporidium parvum, HCT-8, read-out: Cp HCI IC50
Procedure, shortened: as §1

C. parvum UGA2 Fluc = test: Mouse model following tissue parasite load using whole-animal imaging; assay type: in vivo, IFN-γKO mice; conditions: 100 mg/kg daily from day 7

Row | SMILES | CC50 (in vitro) [µM] | activity against C. hominis (C. hominis) | EC50 (C. hominis) [µM] | IC50 (Pf 3D7) [µM] | activity against C. parvum (C. parvum [1]) | EC50 (C. parvum [1]) [µM] | inhibition of CpPI(4)K enzymatic activity (CpPI(4)K (cgd8_4500)) | IC50 (CpPI(4)K (cgd8_4500)) [µM] | IC50 (C. parvum [2]) [µM] | tissue load (C. parvum UGA2 Fluc)
1 | CS(=O)(=O)c1ccc(-c2cnc(N)c(-c3ccc(C(F)(F)F)nc3)c2)cc1 [MMV390048] | 26.2 ± 16.1 | inactive | 11.8 ± 2.76 | 0.042 ± 0.022 | inactive | 12.8 ± 6.26 | do not inhibit | 8.33 ± 2.35 | 13.4 | 
2 | CC(=O)Oc1ccccc1C(=O)Nc1ncc([N+](=O)[O-])s1 [Nitazoxanide] | 12.7 ± 2.38 |  | > 20 | > 10 |  | 14.3 ± 7.13 |  | > 10 | 2.93 ± 0.808 | no change
